ChEMBL document CHEMBL1141374 (J Med Chem, 2007)

Experiments:
SK-MEL-28 = test: Growth inhibition in SK-MEL-28 cells; assay type: functional; details: Homo sapiens
NCI-H460 = test: Growth inhibition in NCI-H460 cells; assay type: functional; details: Homo sapiens
SK-MEL-2 = test: Growth inhibition in SK-MEL-2 cells; assay type: functional; details: Homo sapiens
OVCAR-3 = test: Growth inhibition in OVCAR-3 cells; assay type: functional; details: Homo sapiens
BT-549 = test: Growth inhibition in BT549 cells; assay type: functional; details: Homo sapiens
A498 = test: Growth inhibition in A498 cells; assay type: functional; details: Homo sapiens
HT-29 = test: Growth inhibition in HT29 cells; assay type: functional; details: Homo sapiens
COLO 205 = test: Growth inhibition in COLO205 cells; assay type: functional; details: Homo sapiens
[1] = Cytotoxicity against P-glycoprotein-overexpressing KB-V1 cell line; assay type: cell-based; details: Homo sapiens
How it was run: (§1)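 Log-phase cells were diluted to 20 000–30 000 cells/mL, seeded, and left to attach overnight. They were then exposed to compounds at 10^–5–10^–12 M for 72 h at 37 °C in 5% CO2. Viable cells were measured by MTT, with absorbance read at 595 nm. Each compound ran in triplicate in at least three independent assays. IC50 came from nonlinear regression, and average values were reported.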

SN12C = test: Growth inhibition in SN12C cells; assay type: functional; details: Homo sapiens
Tubulin = test: Inhibition of tubulin polymerization; assay type: protein-complex assay, Homo sapiens
How it was run: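 Kit-based assay run per the manufacturer's instructions. Tubulin (>99% pure, 3 mg/mL) in G-PEM buffer, in a prewarmed plate with compound at 0.03–30 μM. OD340 nm read every 60 s at 37 °C for 1 h.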

[2] = Growth inhibition in HCC15 cells; assay type: functional; details: Homo sapiens
ZR-75-1 = test: Cytotoxicity against ZR-75-1 cell line; assay type: cell-based; details: Homo sapiens; how it was run: as §1
TK-10 = test: Growth inhibition in TK10 cells; assay type: functional; details: Homo sapiens
T47D = test: Growth inhibition in T47D cells; assay type: functional; details: Homo sapiens
IGROV-1 = test: Growth inhibition in IGROV1 cells; assay type: functional; details: Homo sapiens
DU-145 = test: Growth inhibition in DU145 cells; assay type: functional; details: Homo sapiens
K562 = test: Growth inhibition in K562 cells; assay type: functional; details: Homo sapiens
RXF 393 = test: Growth inhibition in RXF393 cells; assay type: functional; details: Homo sapiens
OVCAR-4 = test: Growth inhibition in OVCAR4 cells; assay type: functional; details: Homo sapiens
CAKI-1 = test: Growth inhibition in CAK1-1 cells; assay type: functional; details: Homo sapiens
SK-MEL-5 = test: Growth inhibition in SK-MEL-5 cells; assay type: functional; details: Homo sapiens
SW-620 = test: Growth inhibition in SW620 cells; assay type: functional; details: Homo sapiens
SF-268 = test: Growth inhibition in SF268 cells; assay type: functional; details: Homo sapiens
SNB-19 = test: Growth inhibition in SNB19 cells; assay type: functional; details: Homo sapiens
SNB-75 = test: Growth inhibition in SNB75 cells; assay type: functional; details: Homo sapiens
[3] = Cytotoxicity against KB-3-1 cell line; assay type: cell-based; details: Homo sapiens; how it was run: as §1
UO-31 = test: Growth inhibition in UO31 cells; assay type: functional; details: Homo sapiens
HOP-92 = test: Growth inhibition in HOP92 cells; assay type: functional; details: Homo sapiens
SF-539 = test: Growth inhibition in SF539 cells; assay type: functional; details: Homo sapiens
OVCAR-8 = test: Growth inhibition in OVCAR8 cells; assay type: functional; details: Homo sapiens
MDA-MB-435 = test: Growth inhibition in MDA-MB-435 cells; assay type: functional; details: Homo sapiens
786-0 = test: Growth inhibition in 786-0 cells; assay type: functional; details: Homo sapiens
[4] = Growth inhibition in MDA-MB-231/ATCC cells; assay type: functional; details: Homo sapiens
LOX IMVI = test: Growth inhibition in LOX IMVI cells; assay type: functional; details: Homo sapiens
U-251 = test: Growth inhibition in U251cells; assay type: functional; details: Homo sapiens
PC-3 = test: Growth inhibition in PC3 cells; assay type: functional; details: Homo sapiens
ACHN = test: Growth inhibition in ACHN cells; assay type: functional; details: Homo sapiens
SF-295 = test: Growth inhibition in SF295 cells; assay type: functional; details: Homo sapiens
NCI-H226 = test: Growth inhibition in NCI-H226 cells; assay type: functional; details: Homo sapiens
M14 = test: Growth inhibition in M14 cells; assay type: functional; details: Homo sapiens
HeLa = test: Cytotoxicity against HeLa cell line; assay type: cell-based; details: Homo sapiens; how it was run: as §1
NCI-H23 = test: Growth inhibition in NCI-H23 cells; assay type: functional; details: Homo sapiens
HL-60 = test: Growth inhibition in HL60 cells; assay type: functional; details: Homo sapiens
UACC-257 = test: Growth inhibition in UACC257 cells; assay type: functional; details: Homo sapiens
NCI/ADR-RES = test: Growth inhibition in NCI/ADR-RES cells; assay type: functional; details: Homo sapiens
[5] = Growth inhibition in HS 578T cells; assay type: functional; details: Homo sapiens
MCF7 = test: Growth inhibition in MCF7 cells; assay type: functional; details: Homo sapiens
HCT-116 = test: Cytotoxicity against HCT116 cell line; assay type: cell-based; details: Homo sapiens; how it was run: as §1
[6] = Growth inhibition in HCC116 cells; assay type: functional; details: Homo sapiens
NCI-H522 = test: Growth inhibition in NCI-H522 cells; assay type: functional; details: Homo sapiens
A549 = test: Growth inhibition in A549 cells; assay type: functional; details: Homo sapiens
SK-OV-3 = test: Growth inhibition in SKOV3 cells; assay type: functional; details: Homo sapiens
OVCAR-5 = test: Growth inhibition in OVCAR5 cells; assay type: functional; details: Homo sapiens
UACC-62 = test: Growth inhibition in UACC62 cells; assay type: functional; details: Homo sapiens
HOP-62 = test: Growth inhibition in HOP62 cells; assay type: functional; details: Homo sapiens
NCI-H322M = test: Growth inhibition in NCI-H322M cells; assay type: functional; details: Homo sapiens
HCC 2998 = test: Growth inhibition in HCC2998 cells; assay type: functional; details: Homo sapiens
KM12 = test: Growth inhibition in KM12 cells; assay type: functional; details: Homo sapiens
CCRF-CEM = test: Growth inhibition in CCRF-CEM cells; assay type: functional; details: Homo sapiens
EKVX = test: Growth inhibition in EKVX cells; assay type: functional; details: Homo sapiens

COc1ccc(-n2cnnc2-c2cc(OC)c(OC)c(OC)c2)cc1O
GI50 (SK-MEL-28): 0.427 µM | GI50 (NCI-H460): 407 nM | GI50 (SK-MEL-2): 724 nM | GI50 (OVCAR-3): 195 nM | GI50 (BT-549): 3.63 µM | GI50 (A498): 417 nM | GI50 (HT-29): 2880 nM | GI50 (COLO 205): 1170 nM | IC50 [1]: 544 nM | GI50 (SN12C): 603 nM | IC50 (Tubulin): 6 µM | GI50 [2]: 631 nM | IC50 (ZR-75-1): 141 nM | GI50 (TK-10): 7.41 µM | GI50 (T47D): 269 nM | GI50 (IGROV-1): 447 nM | GI50 (DU-145): 661 nM | GI50 (K562): 209 nM | GI50 (RXF 393): 309 nM | GI50 (OVCAR-4): 417 nM | GI50 (CAKI-1): 708 nM | GI50 (SK-MEL-5): 288 nM | GI50 (SW-620): 380 nM | GI50 (SF-268): 0.257 µM | GI50 (SNB-19): 407 nM | GI50 (SNB-75): 251 nM | IC50 [3]: 57.3 nM | GI50 (UO-31): 501 nM | GI50 (HOP-92): 617 nM | GI50 (SF-539): 372 nM | GI50 (OVCAR-8): 977 nM | GI50 (MDA-MB-435): 24.6 nM | GI50 (786-0): 501 nM | GI50 [4]: 977 nM | GI50 (LOX IMVI): 550 nM | GI50 (U-251): 407 nM | GI50 (PC-3): 288 nM | GI50 (ACHN): 417 nM | GI50 (SF-295): 302 nM | GI50 (NCI-H226): > 100 µM | GI50 (M14): 295 nM | IC50 (HeLa): 25 nM | GI50 (NCI-H23): 4.27 µM | GI50 (HL-60): 389 nM | GI50 (UACC-257): > 100 µM | GI50 (NCI/ADR-RES): 1550 nM | GI50 [5]: 363 nM | GI50 (MCF7): 617 nM | IC50 (HCT-116): 88.9 nM | GI50 [6]: 398 nM | GI50 (NCI-H522): 263 nM | GI50 (A549): 1 µM | GI50 (SK-OV-3): 0.316 µM | GI50 (OVCAR-5): 1950 nM | GI50 (UACC-62): 407 nM | GI50 (HOP-62): 490 nM | GI50 (NCI-H322M): 91.2 µM | GI50 (HCC 2998): 933 nM | GI50 (KM12): 141 nM | GI50 (CCRF-CEM): 295 nM

COc1ccc(/C=C\c2cc(OC)c(OC)c(OC)c2)cc1O [COMBRETASTATIN A4]
IC50 [1]: 0.64 nM | IC50 (ZR-75-1): 0.24 nM | IC50 [3]: 0.78 nM | IC50 (HeLa): 0.3 nM | IC50 (HCT-116): 0.35 nM

COc1ccc(-n2cnnc2-c2cc(OC)c(OC)c(OC)c2)cc1
GI50 (SK-MEL-28): 9.55 µM | GI50 (NCI-H460): 3390 nM | GI50 (OVCAR-3): 1740 nM | GI50 (BT-549): 9.77 µM | GI50 (A498): 3800 nM | GI50 (HT-29): 2140 nM | GI50 (COLO 205): 3470 nM | IC50 [1]: 907 nM | GI50 (SN12C): 4070 nM | GI50 [2]: 1700 nM | IC50 (ZR-75-1): 522 nM | GI50 (TK-10): 9.77 µM | GI50 (DU-145): 2950 nM | GI50 (K562): 631 nM | GI50 (RXF 393): 1580 nM | GI50 (OVCAR-4): 5500 nM | GI50 (CAKI-1): 2570 nM | GI50 (SK-MEL-5): 2400 nM | GI50 (SW-620): 2750 nM | GI50 (SF-268): 5.89 µM | GI50 (SNB-19): 5250 nM | GI50 (SNB-75): 2340 nM | IC50 [3]: 373 nM | GI50 (HOP-92): > 100000 nM | GI50 (SF-539): 4070 nM | GI50 (OVCAR-8): 4790 nM | GI50 (MDA-MB-435): 234 nM | GI50 (786-0): 2510 nM | GI50 [4]: 3160 nM | GI50 (LOX IMVI): 4370 nM | GI50 (U-251): 4370 nM | GI50 (PC-3): 4900 nM | GI50 (ACHN): 4470 nM | GI50 (SF-295): 1290 nM | GI50 (NCI-H226): 5.25 µM | GI50 (M14): 1950 nM | IC50 (HeLa): 290 nM | GI50 (NCI-H23): 3.16 µM | GI50 (HL-60): 4070 nM | GI50 (UACC-257): 3.98 µM | GI50 (NCI/ADR-RES): 1780 nM | GI50 [5]: 2950 nM | GI50 (MCF7): 1700 nM | IC50 (HCT-116): 230 nM | GI50 (EKVX): 37.2 µM | GI50 [6]: 3020 nM | GI50 (A549): 8.32 µM | GI50 (SK-OV-3): 6.46 µM | GI50 (OVCAR-5): 3800 nM | GI50 (UACC-62): 3240 nM | GI50 (HOP-62): 2090 nM | GI50 (NCI-H322M): 5.62 µM | GI50 (HCC 2998): 295 nM | GI50 (KM12): 2140 nM | GI50 (CCRF-CEM): 1860 nM

CC(=O)O[C@H]1C(=O)[C@@]2(C)[C@H]([C@H](OC(=O)c3ccccc3)[C@]3(O)C[C@H](OC(=O)[C@H](O)[C@@H](NC(=O)c4ccccc4)c4ccccc4)C(C)=C1C3(C)C)[C@]1(OC(C)=O)CO[C@@H]1C[C@@H]2O [PACLITAXEL]
IC50 [1]: > 10000 nM | IC50 (ZR-75-1): 308 nM | IC50 [3]: 23.3 nM
